The values below come from ChEMBL document CHEMBL1143625, “Bisphosphonate inhibitors of Toxoplasma gondi growth: in vitro, QSAR, and in vivo investigations” (J Med Chem, 2005).

Molecules are shown by their SMILES. Some results are limits rather than exact numbers.

A short description of series [1]: In vitro inhibitory concentration against the growth of Toxoplasma gondii in human foreskin fibroblast monolayer cells (HFF cells). The format is functional, cell-based. The method in brief:
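T. gondii 2F clone tachyzoites expressing β-galactosidase, kept in HFF in DMEM with 10% FBS, 2 mM glutamine and 1 mM pyruvate. Confluent HFF monolayers were given serially diluted drug in medium, then 10^4 filtered, needle-passed tachyzoites/mL, and held 48 h at 37 °C. Cells were lysed at 50 °C, and CPRG turnover was read at 570 nm. IC50 came from a hyperbolic fit of % inhibition against concentration.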

Series [2] in a line: Therapeutic index (TI) value as ratio of lethal dose (LD50) to the inhibitory concentration (IC50). It is filed as cell-based. Conditions: human, KB cells; read-out: TI.
The subject of a further series is KB. Put plainly: Lethal dose required to inhibit the growth of human KB (nasopharyngeal carcinoma) cell line. The format is functional. Conditions: read-out: LD50 (the source's name).

By IC50 is commonly meant the midpoint of a concentration-inhibition curve. Read a low IC50 as greater potency. In the case of `C[C@H](NC(P(=O)(O)O)P(=O)(O)O)c1cccc2ccccc12`, in series [1], the midpoint of inhibition, the IC50, lay at 55.1 µM.

Turning to `O=P(O)(O)C(N(C1CCCCC1)C1CCCCC1)P(=O)(O)O` [(DICYCLOHEXYLAMINO)METHYLENEDIPHOSPHONIC ACID], the selectivity ratio in series [2] is over 20.1. In the series with KB, the CC50 is over 844 µM. This compound also had a concentration for half-maximal inhibition (IC50) in series [1] of 42.1 µM.

Regarding `O=P(O)(O)C(O)(Cc1ccccc1)P(=O)(O)O`, in series [2], the selectivity ratio was over 10.3. For the same compound, the CC50 in the series on KB is over 931 µM. For the same compound, the IC50 in series [1] turned out to be 90.2 µM.

Turning to `CCCCCN(C)CCC(O)(P(=O)(O)O)P(=O)(O)O` [IBANDRONIC ACID], in series [2], the selectivity ratio was found to be 0.19. Besides, the CC50 with KB worked out at 10.4 µM. The compound also gave a 50% inhibitory concentration (IC50) in series [1] of 54.9 µM.

In series [1], `CN(Cc1ccccc1)C(P(=O)(O)O)P(=O)(O)O` displayed a half-maximal inhibitory concentration (IC50) of 76.7 µM.

As for `CCCCCCCC(O)(P(=O)(O)O)P(=O)(O)O`, in series [2], the selectivity ratio is 21.9. Further, the CC50 with KB came to 302 µM. The half-maximal inhibitory concentration (IC50) in series [1] was found to be 13.8 µM.

`O=P(O)(O)C(Sc1ccccn1)P(=O)(O)O` gave a concentration for half-maximal inhibition (IC50) in series [1] of 51.2 µM.

In the case of `NCCC(O)(P(=O)(O)O)P(=O)(O)O` [PAMIDRONIC ACID], the selectivity ratio in series [2] turned out to be 4.11. In addition, the CC50 in the series with KB came to 156 µM. In series [1], half-maximal inhibition (IC50) was put at 38 µM.

For `NCCCCC(O)(P(=O)(O)O)P(=O)(O)O`, the selectivity ratio in series [2] came to 0.72. The CC50 with KB was found to be 91 µM. In series [1], inhibition was half-maximal at 126 µM (IC50).

Consider `O=P(O)(O)C(Nc1cccnc1)P(=O)(O)O`, for which the selectivity ratio in series [2] stood at 18.6. Further, the CC50 with KB is 782 µM. In series [1], this compound yielded a 50% inhibitory concentration (IC50) of 42 µM.

As to `CCC(C)CNC(P(=O)(O)O)P(=O)(O)O` (stereo not drawn), the selectivity ratio in series [2] stood at 10.8. Further, the CC50 with KB amounted to 394 µM. Besides, the IC50 in series [1] came out at 36.6 µM.

For the compound `O=P(O)(O)C(NC1CCCCCC1)P(=O)(O)O` [INCADRONIC ACID], the selectivity ratio in series [2] amounted to 4.19. For the same compound, the CC50 with KB was found to be 166 µM. This compound displayed an IC50 in series [1] of 39.6 µM.

For `CCCNC(P(=O)(O)O)P(=O)(O)O` [(PROPYLAMINO)METHYLENEDIPHOSPHONIC ACID], in series [2], the selectivity ratio is 7.21. Besides, the CC50 in the series with KB was determined as 499 µM. In series [1], the IC50 worked out at 69.2 µM.

As for `O=P(O)(O)C(N1CCCCC1)P(=O)(O)O`, the selectivity ratio in series [2] was over 21.9. For the same compound, the CC50 in the series with KB was over 1120 µM. Further, it took 51.2 µM to reach half-maximal inhibition in series [1] (IC50).

Regarding `O=[N+]([O-])c1cccc(CC(O)(P(=O)(O)O)P(=O)(O)O)c1`, in series [1], half-maximal inhibition (IC50) was put at 47.9 µM. This counts as double-digit micromolar.

On to `CC1CCCCN1C(P(=O)(O)O)P(=O)(O)O` (stereo not drawn), for which the half-maximal inhibitory concentration (IC50) in series [1] turned out to be 132 µM.

`Cc1ccnc(N(Cc2ccccc2)C(P(=O)(O)O)P(=O)(O)O)c1`: half-maximal inhibition in series [1] (IC50) required 226 µM. Against the preceding compound, the IC50 is about 1.7-fold higher.

With `O=P(O)(O)C(O)(CC1=NC=NC1)P(=O)(O)O`, the selectivity ratio in series [2] was determined as 6.12. The CC50 in the series on KB was 41 µM. This compound registered an IC50 in series [1] of 6.7 µM.

In series [1], `CCc1cccc(NC(P(=O)(O)O)P(=O)(O)O)n1` showed a 50% inhibitory concentration (IC50) of 218 µM.

`O=P(O)(O)C(O)(Cn1cnc2ccccc21)P(=O)(O)O`: it took 4.5 µM to reach half-maximal inhibition in series [1] (IC50).

For the compound `O=P(O)(O)C(O)(Cc1ccccn1)P(=O)(O)O`, in series [2], the selectivity ratio was found to be 1.71. Also, in the series with KB, the CC50 is 13.9 µM. The compound also registered an IC50 in series [1] of 8.11 µM.

In the case of `O=P(O)(O)C(Nc1ccnc(O)c1)P(=O)(O)O`, the selectivity ratio in series [2] stood at 14.8. The CC50 in the series on KB amounted to 257 µM. The compound further came in with an IC50 in series [1] of 17.4 µM.

In the case of `O=P(O)(O)C(NC1CCC1)P(=O)(O)O` [(CYCLOBUTYLAMINO)METHYLENEDIPHOSPHONIC ACID], the selectivity ratio in series [2] came out at 2.15. Further, the CC50 in the series on KB came to 260 µM. Further, the half-inhibitory concentration (IC50) in series [1] was 121 µM.

On to `NCCCC(O)(P(=O)(O)O)P(=O)(O)O` [ALENDRONIC ACID], for which, in series [1], half-maximal inhibition (IC50) was put at 109 µM.

In the case of `CC(C)(C)c1cccc(NC(P(=O)(O)O)P(=O)(O)O)c1`, half-maximal inhibition in series [1] (IC50) was put at 157 µM.

Consider `CCCCC(O)(P(=O)(O)O)P(=O)(O)O`, for which the selectivity ratio in series [2] was over 6.95. In addition, the CC50 in the series with KB is over 1040 µM. In addition, half-maximal inhibition in series [1] (IC50) was put at 150 µM.

As for `Cc1ccnc(NC(P(=O)(O)O)P(=O)(O)O)c1`, the selectivity ratio in series [2] stood at 2.32. Moreover, the CC50 with KB is 137 µM. This compound yielded an IC50 in series [1] of 59 µM.

Turning to `Cc1cccnc1NC(P(=O)(O)O)P(=O)(O)O`, in series [2], the selectivity ratio came to 4.02. The CC50 in the series with KB amounted to 179 µM. This compound showed a half-inhibitory concentration (IC50) in series [1] of 44.5 µM.

`CCC(C)NC(P(=O)(O)O)P(=O)(O)O` (stereo not drawn) yielded an IC50 in series [1] of 164 µM.

Turning to `Cc1cc(C)nc(NC(P(=O)(O)O)P(=O)(O)O)c1`, in series [2], the selectivity ratio was 2.7. Moreover, the CC50 in the series with KB turned out to be 633 µM. In series [1], this compound came in with an IC50 of 235 µM.

In series [1], `Cc1csc(NC(P(=O)(O)O)P(=O)(O)O)n1` registered an IC50 of 30.9 µM. In other words, the double-digit micromolar range.

As to `O=P(O)(O)C(O)(Cc1cccc2ccccc12)P(=O)(O)O`, in series [1], the half-maximal inhibitory concentration (IC50) came to 68.8 µM.

Consider `CCCCCCCCCNC(P(=O)(O)O)P(=O)(O)O` [(NONYLAMINO)METHYLENEDIPHOSPHONIC ACID], for which the selectivity ratio in series [2] was over 103. For the same compound, the CC50 in the series on KB is over 919 µM. Further, the IC50 in series [1] amounted to 8.89 µM.

In series [1], `O=P(O)(O)C(Nc1cccc(Cc2ccccc2)c1)P(=O)(O)O` showed a concentration for half-maximal inhibition (IC50) of 56.2 µM.

Compound `Cc1cccc(CC(O)(P(=O)(O)O)P(=O)(O)O)c1` returned an IC50 in series [1] of 36.4 µM.

Take `Nc1ccc(CC(O)(P(=O)(O)O)P(=O)(O)O)cc1`: in series [2], the selectivity ratio was 2.71. Further, in the series with KB, the CC50 worked out at 218 µM. The compound also gave a concentration for half-maximal inhibition (IC50) in series [1] of 80.3 µM.

Regarding `O=P(O)(O)C(NC1CCCC1)P(=O)(O)O` [(CYCLOPENTYLAMINO)METHYLENEDIPHOSPHONIC ACID], the selectivity ratio in series [2] turned out to be 9.19. Besides, the CC50 in the series on KB came to 629 µM. In series [1], this compound showed an IC50 of 68.4 µM.

Turning to `O=P(O)(O)C(NC1CC1)P(=O)(O)O` [(CYCLOPROPYLAMINO)METHYLENEDIPHOSPHONIC ACID], the selectivity ratio in series [2] was determined as 10.7. Moreover, in the series on KB, the CC50 came to 246 µM. In series [1], this compound gave an IC50 of 23.1 µM.

Regarding `O=P(O)(O)C(N1CCSCC1)P(=O)(O)O` [THIOMORPHOLINOMETHYLENEDIPHOSPHONIC ACID], the selectivity ratio in series [2] was over 6.73. The CC50 in the series on KB was over 1080 µM. Further, half-maximal inhibition in series [1] (IC50) required 161 µM.

In the case of `CC(C)CCNC(P(=O)(O)O)P(=O)(O)O` [(ISOPENTYLAMINO)METHYLENEDIPHOSPHONIC ACID], the selectivity ratio in series [2] is 3.56. Further, the CC50 in the series on KB was 480 µM. 135 µM corresponded to half-maximal inhibition in series [1] (IC50).

Take `O=P(O)(O)C(Nc1ccccn1)P(=O)(O)O`: the selectivity ratio in series [2] is 10.4. The CC50 in the series with KB worked out at 465 µM. Besides, in series [1], the IC50 came to 44.6 µM.

As to `O=P(O)(O)C(N1CCCCCC1)P(=O)(O)O` [N-(HEXAMETHYLENEIMINO)METHYLENEBISPHOSPHONIC ACID], the selectivity ratio in series [2] was over 12.2. Moreover, in the series with KB, the CC50 is over 1100 µM. Also, the IC50 in series [1] is 89.8 µM.

Turning to `O=P(O)(O)C(O)(CSc1ccncc1)P(=O)(O)O`, the selectivity ratio in series [2] is over 10.3. In addition, the CC50 in the series on KB is over 746 µM. In series [1], this compound yielded a half-inhibitory concentration (IC50) of 72.5 µM.

Take `C[C@@H](NC(P(=O)(O)O)P(=O)(O)O)c1cccc2ccccc12`: half-maximal inhibition in series [1] (IC50) required 63.2 µM.

As to `CC(C)c1cccc(NC(P(=O)(O)O)P(=O)(O)O)c1`, half-maximal inhibition in series [1] (IC50) was put at 160 µM.

For `O=P(O)(O)C(O)(Cc1cnc2ccccn12)P(=O)(O)O` [MINODRONIC ACID], the midpoint of inhibition in series [1], the IC50, lay at 1.88 µM. Compared with the last compound, the IC50 is about 85-fold lower.

In series [1], `O=P(O)(O)C(Nc1ccc(Cl)cc1Cl)P(=O)(O)O` [2,4-DICHLOROPHENYLAMINOMETHYLENEBISPHOSPHONIC ACID] registered a half-inhibitory concentration (IC50) of 154 µM.
